Laboratory results: ChEMBL document CHEMBL1146453, “Insecticidal sesquiterpene pyridine alkaloids from Maytenus chiapensis” (J Nat Prod, 2004)
Values after ≈ are worked out from the molar mass of the structure shown. Active and inactive are the calls of the source. The rule behind the calls is not given here.

What was measured:
[1] = system: Spodoptera littoralis; experiment: Antifeedant activity against Spodoptera littoralis L6 larvae assessed as biomass gain relative to control; type: functional; set-up: concentration or dose not given beside the values
Outline: (§1)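 Sixth-instar S. littoralis larvae reared on artificial diet at 22 ± 1 °C, >70% RH, 16:8 h L:D, dosed orally. Food consumption and biomass gain were recorded. Post-ingestive effects were tested by ANCOVA of biomass gain with food consumption as covariate.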

[2] = system: Spodoptera littoralis; experiment: Antifeedant activity against Spodoptera littoralis L6 larvae treated orally; type: functional, organism-based; outline: as §1
[3] = system: Spodoptera littoralis; experiment: Antifeedant activity against Spodoptera littoralis L6 larvae assessed as nutritional consumption relative to control; type: functional; set-up: concentration or dose not given beside the values; outline: as §1
[4] = system: Spodoptera littoralis; experiment: Antifeedant activity against Spodoptera littoralis L6 larvae; type: functional, organism-based
Outline: (§2)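 Choice feeding test on sixth-instar S. littoralis larvae and apterous adult M. persicae. Larvae reared on artificial diet, aphids on bell pepper plants, both at 22 ± 1 °C, >70% RH, 16:8 h L:D. Read-out is percent feeding inhibition (larvae) or settling inhibition (aphids). Actives above 50% went to dose–response, with EC50 taken from linear regression of %FR or %SI on log dose.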

[5] = Cytotoxicity against Spodoptera frugiperda Sf9 cells by MTT assay; type: cell-based; settings: read-out: LD50 (the source's name)
Outline: (§3)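 Sf9 cells (S. frugiperda pupal ovarian tissue) and CHO cells were cultured and scored for viability by an adapted MTT colorimetric assay. LD50, the dose giving 50% viability, was calculated for active compounds.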

[6] = Cytotoxicity against CHO cells by MTT assay; type: cell-based, Cricetulus griseus; settings: chinese hamster, read-out: LD50 (the source's name); outline: as §3
[7] = system: Myzus persicae; experiment: Antifeedant activity against Myzus persicae; type: functional, organism-based; outline: as §2

Question: For `CC(=O)OC[C@]12[C@H](OC(C)=O)[C@H](OC(C)=O)[C@@H]3[C@@H](OC(C)=O)[C@@]14O[C@@]3(C)COC(=O)c1cccnc1CCC(C)(O)C(=O)O[C@@H]([C@H](OC(=O)c1ccccc1)[C@@H]2OC(C)=O)[C@]4(C)O` (some centres not stated) [WILFORDINE], which Activity [1] is on record?
Answer: The Activity was 93%.

Question: And the Activity [2]?
Answer: Its Activity is “inactive”.

Question: And the Activity [3]?
Answer: The Activity was 109%.

Question: And the EC50 [4]?
Answer: The EC50 was 2.3 ×10⁻⁴ ug/cm2.

Question: What about the CC50 [5] of the same molecule?
Answer: Its CC50 is 86.2 µg/mL (≈ 97.6 µM).

Question: And the CC50 [6]?
Answer: Its CC50 is > 100 µg/mL.

Question: What about the Activity [7] of the same molecule?
Answer: Its Activity is “inactive”.

Question: With `CC(=O)OC[C@]12[C@H](OC(C)=O)[C@H](OC(C)=O)[C@@H]3[C@@H](OC(C)=O)[C@@]14O[C@@]3(C)COC(=O)c1cccnc1CCC(C)C(=O)O[C@@H]([C@H](OC(C)=O)[C@@H]2OC(C)=O)[C@]4(C)O` (some centres not stated) [EUONINE] as the molecule, how does the Activity [1] read?
Answer: Its Activity is 98%.

Question: And the Activity [2]?
Answer: Its Activity is “inactive”.

Question: And the Activity [3]?
Answer: Its Activity is 111%.

Question: What about the EC50 [4] of the same molecule?
Answer: The EC50 was 1.8 ×10⁻⁴ ug/cm2.

Question: What about the CC50 [5] of the same molecule?
Answer: Its CC50 is 48.4 µg/mL (≈ 60 µM).

Question: What about the CC50 [6] of the same molecule?
Answer: Its CC50 is > 100 µg/mL.

Question: And the Activity [7]?
Answer: Its Activity is “inactive”.

Question: For `CC(=O)OC[C@]12[C@H](OC(C)=O)[C@H](OC(C)=O)[C@@H]3[C@@H](OC(C)=O)[C@@]14O[C@@]3(C)COC(=O)c1cccnc1C(C)C(C)C(=O)O[C@@H]([C@H](O)[C@@H]2OC(C)=O)[C@]4(C)O` (some centres not stated), which Activity [1] is on record?
Answer: The Activity was 101%.

Question: And the Activity [3]?
Answer: Its Activity is 94%.

Question: And the EC50 [4]?
Answer: Its EC50 is > 50 microg/cm2.

Question: And the CC50 [5]?
Answer: The CC50 was 57.5 µg/mL (≈ 75.3 µM).

Question: And the CC50 [6]?
Answer: The CC50 was > 100 µg/mL.

Question: And the Activity [7]?
Answer: The Activity was “inactive”.

Question: For `CC(=O)OC[C@]12[C@H](OC(C)=O)[C@H](OC(C)=O)[C@@H]3[C@@H](OC(C)=O)[C@@]14O[C@@]3(C)COC(=O)c1cccnc1C(C)C(C)C(=O)O[C@@H]([C@H](O)[C@@H]2OC(=O)c1ccccc1)[C@]4(C)O` (some centres not stated) [EBENIFOLINE E I], which Activity [1] is on record?
Answer: Its Activity is 83%.

Question: What about the Activity [2] of the same molecule?
Answer: Its Activity is “inactive”.

Question: And the Activity [3]?
Answer: The Activity was 81%.

Question: What about the EC50 [4] of the same molecule?
Answer: The EC50 was 0.72 microg/cm2.

Question: And the CC50 [5]?
Answer: Its CC50 is 78.8 µg/mL (≈ 95.4 µM).

Question: What about the CC50 [6] of the same molecule?
Answer: The CC50 was > 100 µg/mL.

Question: What about the Activity [7] of the same molecule?
Answer: Its Activity is “inactive”.

Question: Which Activity [1] does the source give for `CC(=O)OC[C@]12[C@H](OC(C)=O)[C@H](OC(C)=O)[C@@H]3[C@@H](OC(C)=O)[C@@]14O[C@@]3(C)COC(=O)c1cccnc1C(C)C(C)C(=O)O[C@@H]([C@H](OC(C)=O)[C@@H]2OC(=O)c1ccccc1)[C@]4(C)O` (some centres not stated) [MAYTEINE] here?
Answer: The Activity was 112%.

Question: And the Activity [3]?
Answer: Its Activity is 146%.

Question: What about the EC50 [4] of the same molecule?
Answer: Its EC50 is > 50 microg/cm2.

Question: And the CC50 [5]?
Answer: Its CC50 is > 100 µg/mL.

Question: What about the CC50 [6] of the same molecule?
Answer: The CC50 was > 100 µg/mL.

Question: What about the Activity [7] of the same molecule?
Answer: The Activity was “inactive”.

Question: What does the source list for `CC(=O)OC[C@]12[C@H](OC(C)=O)C(=O)[C@@H]3[C@@H](OC(C)=O)[C@@]14O[C@@]3(C)COC(=O)c1cccnc1CCC(C)(O)C(=O)O[C@@H]([C@H](OC(=O)c1ccccc1)[C@@H]2OC(=O)c1ccccc1)[C@]4(C)O` (some centres not stated)?
Answer: Activity [1]: 93%; Activity [2]: inactive; Activity [3]: 92%; EC50 [4]: 6.6 ×10⁻² ug/cm2; CC50 [5]: 78.7 µg/mL (≈ 87.2 µM); CC50 [6]: > 100 µg/mL; Activity [7]: inactive

Question: Which Activity [1] does the source give for `CC(=O)OC[C@]12[C@H](OC(C)=O)C(=O)[C@@H]3[C@@H](OC(C)=O)[C@@]14O[C@@]3(C)COC(=O)c1cccnc1CCC(C)(O)C(=O)O[C@@H]([C@H](OC(=O)c1ccccc1)[C@@H]2OC(C)=O)[C@]4(C)O` (some centres not stated) [ALATAMINE] here?
Answer: Its Activity is 118%.

Question: What about the Activity [2] of the same molecule?
Answer: Its Activity is “inactive”.

Question: What about the Activity [3] of the same molecule?
Answer: Its Activity is 117%.

Question: What about the EC50 [4] of the same molecule?
Answer: Its EC50 is 5.2 ×10⁻³ ug/cm2.

Question: And the CC50 [5]?
Answer: Its CC50 is > 100 µg/mL.

Question: And the CC50 [6]?
Answer: The CC50 was > 100 µg/mL.

Question: What about the Activity [7] of the same molecule?
Answer: The Activity was “inactive”.

Question: What does the source list for `CC(=O)OC[C@]12[C@H](OC(C)=O)[C@H](OC(C)=O)[C@@H]3[C@@H](OC(C)=O)[C@@]14O[C@@]3(C)COC(=O)c1cccnc1CCC(C)(O)C(=O)O[C@@H]([C@H](OC(C)=O)[C@@H]2OC(C)=O)[C@]4(C)O` (some centres not stated) [ALATUSININE]?
Answer: Activity [1]: 111%; Activity [2]: inactive; Activity [3]: 125%; EC50 [4]: 1.6 ×10⁻⁴ ug/cm2; CC50 [5]: 73.2 µg/mL (≈ 89.1 µM); CC50 [6]: > 100 µg/mL; Activity [7]: inactive

Question: With `CC(=O)OC[C@]12[C@H](OC(C)=O)[C@H](OC(C)=O)[C@@H]3[C@@H](OC(C)=O)[C@@]14O[C@@]3(C)COC(=O)c1cccnc1C(C)C(C)C(=O)O[C@@H]([C@H](OC(C)=O)[C@@H]2OC(C)=O)[C@]4(C)O` (some centres not stated) [EUONYMINE] as the molecule, how does the Activity [1] read?
Answer: The Activity was 105%.

Question: What about the Activity [3] of the same molecule?
Answer: Its Activity is 102%.

Question: And the EC50 [4]?
Answer: The EC50 was > 50 microg/cm2.

Question: And the CC50 [5]?
Answer: Its CC50 is 49.6 µg/mL (≈ 61.6 µM).

Question: What about the CC50 [6] of the same molecule?
Answer: Its CC50 is > 100 µg/mL.

Question: What about the Activity [7] of the same molecule?
Answer: The Activity was “inactive”.

Question: Which results are given for `CC(=O)OC[C@]12[C@H](OC(C)=O)[C@H](OC(C)=O)[C@@H]3[C@@H](OC(C)=O)[C@@]14O[C@@]3(C)COC(=O)c1cccnc1CCC(C)(O)C(=O)O[C@@H]([C@H](OC(=O)c1ccccc1)[C@@H]2OC(=O)c1ccccc1)[C@]4(C)O` (some centres not stated)?
Answer: Activity [1]: 96%; Activity [2]: inactive; Activity [3]: 87%; EC50 [4]: 3.9 ×10⁻² ug/cm2; CC50 [5]: > 100 µg/mL; CC50 [6]: > 100 µg/mL; Activity [7]: inactive
